Measured values published in ChEMBL document CHEMBL3745596, “Chlorophenoxy aminoalkyl derivatives as histamine H(3)R ligands and antiseizure agents” (Bioorg Med Chem, 2016).
Calls of active or inactive are those of the source.

Tests used:
Mus musculus [1] = experiment: Anticonvulsant activity in CF1 albino mouse assessed as protection against subcutaneous pentetrazole-induced seizure at 100 mg/kg, ip after 4 hrs; assay type: functional, organism-based
In short: (§1)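 Male CF-1 mice, ip in 0.5% methylcellulose; pentetrazole at CD97 (85 mg/kg) injected subcutaneously in a loose fold of neck skin. Observed 30 min; absence of even a threshold seizure (single clonic spasm lasting at least 5 s) counted as protection. Scored protected/tested, or ED50.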

Mus musculus [2] = experiment: Neurotoxicity in CF1 albino mouse at 30 mg/kg, ip after 0.5 hrs by rotarod test; assay type: toxicity, organism-based; conditions: in vivo
In short: (§2)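 Rotarod neurotoxicity in male albino CF-1 mice dosed ip with compound suspended in 0.5% methylcellulose. Animal placed on a 1 inch diameter knurled plastic rod rotating at 6 rpm. Neurotoxicity scored when the animal falls off three times within 1 min. Readout is number of animals toxic/number tested at the stated time after dosing. TD50 with 95% confidence interval from the quantitative study.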

Mus musculus [3] = experiment: Neurotoxicity in CF1 albino mouse assessed as unable to grasp rotarod and death at 100 mg/kg, ip after 0.5 hrs by rotarod test; assay type: toxicity, organism-based; conditions: in vivo
In short: (§3)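 Male albino CF-1 mice dosed ip with compound suspended in 0.5% methylcellulose, then placed on a 1-inch knurled plastic rod turning at 6 rpm. A fall three times within 1 min counted as neurotoxicity. Observations were made at 0.5 h and 4 h after dosing. Result given as animals showing toxicity per animals tested, with the kind of toxicity recorded.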

Mus musculus [4] = experiment: Anticonvulsant activity in CF1 albino mouse assessed as protection against subcutaneous pentetrazole-induced seizure at 30 mg/kg, ip after 0.5 hrs; assay type: functional, organism-based; in short: as §1
Mus musculus [5] = experiment: Neurotoxicity in CF1 albino mouse at 300 mg/kg, ip after 4 hrs by rotarod test; assay type: toxicity, organism-based; conditions: in vivo; in short: as §2
Mus musculus [6] = experiment: Anticonvulsant activity in CF1 albino mouse assessed as protection against maximal electroshock-induced seizure at 30 mg/kg, ip after 0.5 hrs; assay type: functional, organism-based
In short: (§4)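 Male CF-1 mice dosed ip as suspension in 0.5% methylcellulose. Corneal electrodes deliver 60 Hz alternating current, 50 mA for […], after a drop of 0.5% tetracaine HCl in 0.9% NaCl per eye. Protection means abolition of hindlimb tonic extension; scored as protected/tested, or ED50 with 95% confidence interval.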

Histamine H3 receptor = Histamine H3 receptor (Homo sapiens, UniProt Q9Y5N1); experiment: Displacement of [3H]-Nalpha-methylhistamine from human recombinant histamine H3 receptor expressed in HEK293 cells after 90 mins; assay type: cell-based
Mus musculus [7] = experiment: Anticonvulsant activity in CF1 albino mouse assessed as protection against maximal electroshock-induced seizure at 100 mg/kg, ip after 4 hrs; assay type: functional, organism-based; in short: as §4
Mus musculus [8] = experiment: Anticonvulsant activity in CF1 albino mouse assessed as protection against maximal electroshock-induced seizure at 30 mg/kg, ip after 4 hrs; assay type: functional, organism-based; in short: as §4
Mus musculus [9] = experiment: Neurotoxicity in CF1 albino mouse assessed as unable to grasp rotarod, death and diarrhea at 300 mg/kg, ip after 0.5 hrs by rotarod test; assay type: toxicity, organism-based; conditions: in vivo; in short: as §3
Mus musculus [10] = experiment: Anticonvulsant activity in CF1 albino mouse assessed as protection against subcutaneous pentetrazole-induced seizure at 100 mg/kg, ip after 0.5 hrs; assay type: functional, organism-based; in short: as §1
Mus musculus [11] = experiment: Neurotoxicity in CF1 albino mouse at 30 mg/kg, ip after 4 hrs by rotarod test; assay type: toxicity, organism-based; conditions: in vivo; in short: as §2
Mus musculus [12] = experiment: Anticonvulsant activity in CF1 albino mouse assessed as protection against maximal electroshock-induced seizure at 300 mg/kg, ip after 0.5 hrs; assay type: functional, organism-based; in short: as §4
Mus musculus [13] = experiment: Anticonvulsant activity in CF1 albino mouse assessed as protection against subcutaneous pentetrazole-induced seizure at 30 mg/kg, ip after 4 hrs; assay type: functional, organism-based; in short: as §1
Mus musculus [14] = experiment: Anticonvulsant activity in CF1 albino mouse assessed as protection against maximal electroshock-induced seizure at 100 mg/kg, ip after 0.5 hrs; assay type: functional, organism-based; in short: as §4
Mus musculus [15] = experiment: Neurotoxicity in CF1 albino mouse at 100 mg/kg, ip after 4 hrs by rotarod test; assay type: toxicity, organism-based; conditions: in vivo; in short: as §2
[16] = Neuroprotective activity in hippocampal slice (unknown origin) assessed as protection against kainic acid-induced cell death using propidium iodide staining; assay type: functional; conditions: Hippocampus
In short: (§5)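 Organotypic hippocampal slice cultures exposed to NMDA or kainic acid alone or with compound; propidium iodide in all wells; PI fluorescence intensity of slices, proportional to cell death, compared with excitotoxin-only slices; qualitative.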

Mus musculus [17] = experiment: Anticonvulsant activity in ip dosed CF1 albino mouse assessed as protection against maximal electroshock-induced seizure after 0.25 hrs; assay type: functional; in short: as §4
Mus musculus [18] = experiment: Protective index, ratio of TD50 for ip dosed CF1 albino mouse to ED50 for ip dosed CF1 albino mouse assessed as protection against maximal electroshock-induced seizure after 0.25 hrs; assay type: functional
Mus musculus [19] = experiment: Anticonvulsant activity in CF1 albino mouse assessed as protection against maximal electroshock-induced seizure at 10 mg/kg, ip after 0.5 hrs; assay type: functional, organism-based; in short: as §4
Mus musculus [20] = experiment: Neurotoxicity in CF1 albino mouse at 10 mg/kg, ip after 0.5 hrs by rotarod test; assay type: toxicity, organism-based; conditions: in vivo
In short: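 Rotarod neurotoxicity in male CF-1 mice dosed ip as 0.5% methylcellulose suspension: mouse placed on 1 inch knurled rod rotating at 6 rpm; toxicity when the animal falls off three times within 1 min, with other signs noted. Scored as toxic/tested at 0.5 h and 4 h.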

Mus musculus [21] = experiment: Anticonvulsant activity in CF1 albino mouse assessed as protection against maximal electroshock-induced seizure at 3 mg/kg, ip after 0.5 hrs; assay type: functional, organism-based; in short: as §4
[22] = Neuroprotective activity in hippocampal slice (unknown origin) assessed as protection against NMDA-induced cell death using propidium iodide staining; assay type: functional; conditions: Hippocampus; in short: as §5
Mus musculus [23] = experiment: Neurotoxicity in CF1 albino mouse assessed as death and loss of righting reflux at 300 mg/kg, ip after 0.5 hrs by rotarod test; assay type: toxicity, organism-based; conditions: in vivo; in short: as §3
Rattus norvegicus [24] = experiment: Anticonvulsant activity in Sprague-Dawley rat assessed as protection against pilocarpine-induced convulsive status epilepticus at 65 mg/kg, ip; assay type: functional, organism-based
In short: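 Male Sprague Dawley rats (150–180 g) dosed ip, pilocarpine 50 mg/kg ip given; compound dosed immediately at first behavioral Stage 3 seizure or 30 min later. Number protected from Racine Stage 3 or greater seizures recorded.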

Rattus norvegicus [25] = experiment: Anticonvulsant activity in Sprague-Dawley rat assessed as protection against maximal electroshock-induced seizure at 30 mg/kg, po; assay type: functional
Mus musculus [26] = experiment: Neurotoxicity in CF1 albino mouse at 100 mg/kg, ip after 0.25 to 2 hrs by rotarod test; assay type: toxicity, organism-based; conditions: in vivo; in short: as §2
Mus musculus [27] = experiment: Anticonvulsant activity in CF1 albino mouse assessed as protection against 6 Hz-psychomotor-induced seizure at 100 mg/kg, ip after 0.5 to 1 hr; assay type: functional, organism-based
In short: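 Male CF-1 mice, ip suspension in 0.5% methylcellulose. Corneal stimulation 0.2 ms monopolar rectangular pulses at 6 Hz, 32 mA for 3 s via constant-current device; mice without minimal clonic phase seizure counted protected. Groups of four; read at 0.25, 0.5, 1, 2, 4 h; result as protected/tested.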

Mus musculus [28] = experiment: Neurotoxicity in ip dosed CF1 albino mouse after 0.25 hrs by rotarod test; assay type: toxicity, organism-based; conditions: in vivo
In short: as §2, with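 “dosing.” for “dosing. TD50 with 95% confidence interval from the quantitative study.”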

Mus musculus [29] = experiment: Anticonvulsant activity in ip dosed CF1 albino mouse assessed as protection against subcutaneous pentetrazole-induced seizure after 0.25 hrs; assay type: functional; in short: as §1
Mus musculus [30] = experiment: Neurotoxicity in CF1 albino mouse at 3 mg/kg, ip after 0.5 hrs by rotarod test; assay type: toxicity, organism-based; conditions: in vivo; in short: as §2

Histamine H3 receptor, sequence (Q9Y5N1 whole entry): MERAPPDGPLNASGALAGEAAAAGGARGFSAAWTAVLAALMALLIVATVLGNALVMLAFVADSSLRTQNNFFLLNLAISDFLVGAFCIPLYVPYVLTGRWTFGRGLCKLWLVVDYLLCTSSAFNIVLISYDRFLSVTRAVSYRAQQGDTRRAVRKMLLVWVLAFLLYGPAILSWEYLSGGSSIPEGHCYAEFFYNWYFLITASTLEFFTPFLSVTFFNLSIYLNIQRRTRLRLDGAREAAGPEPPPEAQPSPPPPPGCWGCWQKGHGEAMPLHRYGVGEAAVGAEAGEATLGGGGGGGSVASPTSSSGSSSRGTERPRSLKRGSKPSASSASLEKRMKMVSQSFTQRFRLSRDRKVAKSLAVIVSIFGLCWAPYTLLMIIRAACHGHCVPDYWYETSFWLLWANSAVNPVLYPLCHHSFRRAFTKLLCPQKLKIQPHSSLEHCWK

Structure (SMILES) | Activity (Mus musculus [1]) | Activity (Mus musculus [2]) | Activity (Mus musculus [4]) | Activity (Mus musculus [5]) | Activity (Mus musculus [6]) | Ki (Histamine H3 receptor) [µM] | Activity (Mus musculus [7]) | Activity (Mus musculus [8]) | Activity (Mus musculus [10]) | Activity (Mus musculus [11]) | Activity (Mus musculus [13]) | Activity (Mus musculus [14]) | Activity (Mus musculus [15]) | also measured
CC1CCN(CCCCCCCOc2cccc(Cl)c2)CC1.O=C(O)C(=O)O | inactive | Non-toxic | inactive | Non-toxic | inactive | 0.805 | Active | inactive | inactive | Non-toxic | inactive | inactive | Non-toxic | Activity (Mus musculus [3]): Toxic; Activity (Mus musculus [9]): Toxic; Activity (Mus musculus [12]): Active
CC1CCCN(CCCCCCOc2ccc(Cl)cc2)C1.O=C(O)C(=O)O (centres undefined) | inactive | Non-toxic | inactive | Non-toxic | Active | 0.205 | Active | inactive | inactive | Non-toxic | inactive | Active | Non-toxic | Activity [16]: inactive; ED50 (Mus musculus [17]): 16.8 mg/kg; Ratio TD50/ED50 (Mus musculus [18]): 3; Activity (Mus musculus [19]): inactive; Activity (Mus musculus [20]): Non-toxic; Activity (Mus musculus [21]): inactive; Activity [22]: inactive; Activity (Mus musculus [23]): Toxic; Activity (Rattus norvegicus [24]): Active; Activity (Rattus norvegicus [25]): 25%; Activity (Mus musculus [26]): Toxic; Activity (Mus musculus [27]): inactive; TD50 (median neurotoxic dose) (Mus musculus [28]): 50.4 mg/kg; ED50 (Mus musculus [29]): > 50 mg/kg; Activity (Mus musculus [30]): Non-toxic
